Columns and labels:
[1] = target: T1, Cathepsin K (Homo sapiens, UniProt P43235); assay: Cathepsin activity assay, z-Phe-Arg-AMC substrate, cathepsin K; assay type: biochemical; details: read-out: IC50 Cathepsin K, pH 5.5, tested under 10 μM
T1 sequence (P43235 115-329): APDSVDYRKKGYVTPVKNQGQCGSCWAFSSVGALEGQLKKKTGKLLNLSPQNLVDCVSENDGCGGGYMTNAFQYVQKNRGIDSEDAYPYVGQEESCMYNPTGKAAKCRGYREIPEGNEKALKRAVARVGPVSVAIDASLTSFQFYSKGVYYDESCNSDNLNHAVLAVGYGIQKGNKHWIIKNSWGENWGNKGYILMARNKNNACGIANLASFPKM
How it was run: (§1)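 Cathepsin activity was read fluorimetrically on a microplate reader with z-Phe-Arg-AMC as substrate. Activity data were fitted to a linearized curve, and IC50 was read from that curve.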

[2] = target: Cathepsin L (Homo sapiens, UniProt P07711); assay: Cathepsin activity assay, z-Phe-Arg-AMC substrate, cathepsin L; assay type: biochemical; details: read-out: IC50 Cathepsin L, pH 5.5, tested under 10 μM
How it was run: as §1

[3] = tested on: activated form of MMP-2; details: <50 μmol L^−1; cited from earlier work
[4] = tested on: pro-MMP-2; details: <50 μmol L^−1; cited from earlier work

Chain of Cathepsin L (P07711 114-333, species assumed): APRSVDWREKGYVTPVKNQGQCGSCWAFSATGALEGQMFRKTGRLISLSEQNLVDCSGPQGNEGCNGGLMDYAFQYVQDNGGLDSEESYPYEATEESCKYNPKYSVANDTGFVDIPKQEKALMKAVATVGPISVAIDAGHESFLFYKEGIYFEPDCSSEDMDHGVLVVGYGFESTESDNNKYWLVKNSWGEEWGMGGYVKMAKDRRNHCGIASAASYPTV

SMILES | IC50 [1] [µM] | IC50 [2] [µM] | effect on the activated form of MMP-2 [3] | effect on activity and expression of pro-MMP-2 [4]
[Cl-].[Cl-].[Cl-].[Gd+3] [GdCl36H2O] | > 10 | > 10 | – | –
[Cl][Yb]([Cl])[Cl] [YbCl3·6H2O] | > 10 | > 10 | – | –
O.O.O.O.O.O.O.[Cl-].[Cl-].[Cl-].[La+3] [LaCl3·7H2O] | – | – | does not suppress the activated form of MMP-2 | inhibits the activity and expression of pro-MMP-2
[Cl-].[Cl-].[Cl-].[La+3] [LaCl3·7H2O] | > 10 | > 10 | – | –
[Cl][Eu]([Cl])[Cl] [EuCl3·6H2O] | > 10 | > 10 | – | –
[Cl-].[Cl-].[Cl-].[Tb+3] [TbCl3·6H2O] | > 10 | > 10 | – | –

— publication PMC9079887 (RSC Advances, 2018)
